Measured values published in ChEMBL document CHEMBL3120102, “Structure-based design, synthesis and biological evaluation of novel anthra[1,2-d]imidazole-6,11-dione homologues as potential antitumor agents” (2013).

Columns and labels:
Type in all cases: functional
[1] = test system: MDA-MB-468; experiment: Cytotoxicity against human MDA-MB-468 cells assessed as cell growth at 10 uM after 48 hrs by SRB assay; settings: MDA-MB-468, 48 h, read-out: Activity
Method in brief: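 First stage of the NCI 60 human tumour cell line screen: a single dose is tested against every line. Cell growth is read as cellular protein by sulforhodamine B colorimetry after 48 h of drug exposure, with reference to a time-zero control and to untreated plates.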

[2] = test system: UACC-62; experiment: Cytotoxicity against human UACC62 cells assessed as growth inhibition after 48 hrs by SRB assay
Method in brief: (§1)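 NCI 60-cell-line screen, two stages. Five-dose testing at […]. Cellular protein measured by sulforhodamine B colorimetry after 48 h drug exposure. A time-zero control and drug-free plates are used to derive GI50, TGI and LC50 from dose-response curves plotted as log10 concentration per cell line.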

[3] = (§2) Cytotoxicity against human OVCAR5 cells assessed as growth inhibition after 48 hrs by SRB assay; settings: OVCAR-5, 48 h
Method in brief: (§3)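 NCI 60-cell-line screen, five-dose stage: each cell line exposed for 48 h to five concentrations spanning five log steps; cellular protein measured by sulforhodamine B colorimetry. A time-zero cell control and plates without drug are used to derive GI50, TGI and LC50 from log-concentration dose-response curves.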

[4] = test system: OVCAR-5; experiment: as §2; method in brief: as §3
[5] = test system: MDA-MB-435; experiment: Cytotoxicity against human MDA-MB-435 cells assessed as growth inhibition after 48 hrs by SRB assay; method in brief: as §3
[6] = test system: M14; experiment: Cytotoxicity against human M14 cells assessed as growth inhibition after 48 hrs by SRB assay
Method in brief: (§4)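 NCI 60-cell-line five-dose screen at […]. Drug exposure was 48 h, followed by sulforhodamine B protein staining. GI50, TGI and LC50 were calculated against a time-zero control and untreated plates, with dose–response curves plotted from log10 concentration.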

[7] = test system: RXF 393; experiment: Cytotoxicity against human RXF393 cells assessed as growth inhibition after 48 hrs by SRB assay; method in brief: as §3
[8] = test system: NCI-H322M; experiment: Cytotoxicity against human NCI-H322M cells assessed as growth inhibition after 48 hrs by SRB assay; method in brief: as §3
[9] = test system: HCT-116; experiment: Cytotoxicity against human HCT116 cells assessed as growth inhibition after 48 hrs by SRB assay; method in brief: as §4
[10] = test system: NCI-H226; experiment: Cytotoxicity against human NCI-H226 cells assessed as growth inhibition after 48 hrs by SRB assay; method in brief: as §3
[11] = test system: SF-295; experiment: Cytotoxicity against human SF295 cells assessed as growth inhibition after 48 hrs by SRB assay; method in brief: as §3
[12] = test system: OVCAR-3; experiment: Cytotoxicity against human OVCAR3 cells assessed as growth inhibition after 48 hrs by SRB assay; method in brief: as §3
[13] = test system: CCRF-CEM; experiment: Cytotoxicity against human CCRF-CEM cells assessed as growth inhibition after 48 hrs by SRB assay; method in brief: as §4
[14] = test system: A498; experiment: Cytotoxicity against human A498 cells assessed as growth inhibition after 48 hrs by SRB assay; method in brief: as §4
[15] = test system: PC-3; experiment: Cytotoxicity against human PC3 cells assessed as growth inhibition after 48 hrs by SRB assay; method in brief: as §3
[16] = test system: HCT-15; experiment: Cytotoxicity against human HCT15 cells assessed as growth inhibition after 48 hrs by SRB assay; method in brief: as §4
[17] = test system: SR; experiment: Cytotoxicity against human SR cells assessed as growth inhibition after 48 hrs by SRB assay; method in brief: as §1
[18] = test system: MDA-MB-231; experiment: Cytotoxicity against human MDA-MB-231 cells assessed as growth inhibition after 48 hrs by SRB assay; method in brief: as §3
[19] = test system: NCI-H460; experiment: Cytotoxicity against human NCI-H460 cells assessed as growth inhibition after 48 hrs by SRB assay; method in brief: as §3
[20] = test system: Malme-3M; experiment: Cytotoxicity against human MALME-3M cells assessed as growth inhibition after 48 hrs by SRB assay; method in brief: as §4
[21] = test system: NCI-H23; experiment: Cytotoxicity against human NCI-H23 cells assessed as growth inhibition after 48 hrs by SRB assay; method in brief: as §3
[22] = test system: BT-549; experiment: Cytotoxicity against human BT549 cells assessed as growth inhibition after 48 hrs by SRB assay; method in brief: as §4
[23] = test system: SK-MEL-28; experiment: Cytotoxicity against human SK-MEL-28 cells assessed as growth inhibition after 48 hrs by SRB assay; method in brief: as §3
[24] = test system: SK-OV-3; experiment: Cytotoxicity against human SKOV3 cells assessed as growth inhibition after 48 hrs by SRB assay; method in brief: as §3
[25] = test system: HL-60(TB); experiment: Cytotoxicity against human HL-60(TB) cells assessed as growth inhibition after 48 hrs by SRB assay
Method in brief: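 NCI 60-cell panel five-concentration stage (0.01, 0.1, 1, 10, 100) in HL-60(TB). Cellular protein was measured by sulforhodamine B colorimetry after 48 h of exposure. A time-zero cell control and untreated plates allowed calculation of GI50, TGI and LC50. These were read from log10 concentration dose-response curves.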

For `O=C1c2ccccc2C(=O)c2c1ccc1nc3n(c21)CCS3`, which growth at 10 µM [1] is on record?
Its growth at 10 µM is 69.7%.

For `O=C1c2ccccc2C(=O)c2c1ccc1nc(SCCN3CCCC3)[nH]c21`, which “growth inhibition (GI)” value [2] is on record?
Its value is “Dose-dependent effect”.

What about the GI50 ([2]; UACC-62, 48 h) of the same compound?
Its GI50 is 15.8 µM.

What about the LC50 ([2]; UACC-62, 48 h) of the same compound?
The LC50 was 57.4 µM.

What about the TGI ([2]; UACC-62, 48 h) of the same compound?
Its TGI is 30.1 µM.

And the GI50 [3]?
Its GI50 is 15.5 µM.

And the LC50 [3]?
Its LC50 is 55.8 µM.

And the TGI [3]?
The TGI was 29.4 µM.

And the “growth inhibition (GI)” value [4]?
Its value is “Dose-dependent effect”.

What about the “growth inhibition (GI)” value [5] of the same compound?
The value was “Dose-dependent effect”.

What about the GI50 ([5]; MDA-MB-435, 48 h) of the same compound?
The GI50 was 4.18 µM.

And the LC50 ([5]; MDA-MB-435, 48 h)?
The LC50 was 43.9 µM.

And the TGI ([5]; MDA-MB-435, 48 h)?
Its TGI is 16.2 µM.

What about the “growth inhibition (GI)” value [6] of the same compound?
The value was “Dose-dependent effect”.

And the GI50 ([6]; M14, 48 h)?
The GI50 was 8.24 µM.

And the LC50 ([6]; M14, 48 h)?
Its LC50 is 47.9 µM.

And the TGI ([6]; M14, 48 h)?
Its TGI is 21.2 µM.

What about the “growth inhibition (GI)” value [7] of the same compound?
Its value is “Dose-dependent effect”.

What about the GI50 ([7]; RXF 393, 48 h) of the same compound?
Its GI50 is 3.08 µM.

What about the TGI ([7]; RXF 393, 48 h) of the same compound?
The TGI was 16.3 µM.

What about the CC50 ([7]; RXF 393, 48 h, read-out: LC50 (the source's name)) of the same compound?
Its CC50 is 48.5 µM.

What about the TGI [8] of the same compound?
The TGI was 21.4 µM.

What about the “growth inhibition (GI)” value [8] of the same compound?
The value was “Dose-dependent effect”.

What about the “growth inhibition (GI)” value [9] of the same compound?
Its value is “Dose-dependent effect”.

What about the GI50 ([9]; HCT-116, 48 h) of the same compound?
The GI50 was 1.64 µM.

And the LC50 ([9]; HCT-116, 48 h)?
Its LC50 is 8.15 µM.

And the TGI ([9]; HCT-116, 48 h)?
The TGI was 3.66 µM.

What about the “growth inhibition (GI)” value [10] of the same compound?
The value was “Dose-dependent effect”.

And the TGI ([10]; NCI-H226, 48 h)?
Its TGI is 36.6 µM.

What about the “growth inhibition (GI)” value [11] of the same compound?
Its value is “Dose-dependent effect”.

What about the GI50 ([11]; SF-295, 48 h) of the same compound?
Its GI50 is 14.2 µM.

What about the LC50 ([11]; SF-295, 48 h) of the same compound?
Its LC50 is 60.9 µM.

And the TGI ([11]; SF-295, 48 h)?
The TGI was 29.4 µM.

What about the “growth inhibition (GI)” value [12] of the same compound?
Its value is “Dose-dependent effect”.

What about the GI50 ([12]; OVCAR-3, 48 h) of the same compound?
The GI50 was 2.76 µM.

And the LC50 (50% lethal concentration) ([12]; OVCAR-3, 48 h)?
Its LC50 (50% lethal concentration) is 35.6 µM.

What about the TGI ([12]; OVCAR-3, 48 h) of the same compound?
The TGI was 11.1 µM.

And the GI50 [13]?
The GI50 was 3.34 µM.

And the LC50 [13]?
The LC50 was 62.8 µM.

What about the TGI [13] of the same compound?
The TGI was 15.6 µM.

And the “growth inhibition (GI)” value [13]?
Its value is “Dose-dependent effect”.

And the “growth inhibition (GI)” value [14]?
The value was “Dose-dependent effect”.

What about the GI50 ([14]; A498, 48 h) of the same compound?
The GI50 was 5.82 µM.

And the TGI ([14]; A498, 48 h)?
The TGI was 21.3 µM.

And the CC50 ([14]; A498, 48 h, read-out: LC50 (the source's name))?
The CC50 was 49.4 µM.

And the “growth inhibition (GI)” value [15]?
Its value is “Dose-dependent effect”.

And the GI50 ([15]; PC-3, 48 h)?
The GI50 was 2.57 µM.

And the LC50 ([15]; PC-3, 48 h)?
Its LC50 is 43.4 µM.

And the TGI ([15]; PC-3, 48 h)?
Its TGI is 11 µM.

And the “growth inhibition (GI)” value [16]?
The value was “Dose-dependent effect”.

And the GI50 ([16]; HCT-15, 48 h)?
Its GI50 is 1.62 µM.

And the LC50 (concentration killing 50% of cells) ([16]; HCT-15, 48 h)?
Its LC50 (concentration killing 50% of cells) is 34.7 µM.

What about the TGI ([16]; HCT-15, 48 h) of the same compound?
The TGI was 10.3 µM.

What about the GI50 [17] of the same compound?
Its GI50 is 1.48 µM.

What about the LC50 (50% lethal concentration) [17] of the same compound?
Its LC50 (50% lethal concentration) is 86.3 µM.

And the TGI [17]?
Its TGI is 4.19 µM.

What about the “growth inhibition (GI)” value [17] of the same compound?
Its value is “Dose-dependent effect”.

And the “growth inhibition (GI)” value [18]?
Its value is “Dose-dependent effect”.

And the GI50 ([18]; MDA-MB-231, 48 h)?
The GI50 was 4.46 µM.

What about the LC50 ([18]; MDA-MB-231, 48 h) of the same compound?
The LC50 was 43.9 µM.

What about the TGI ([18]; MDA-MB-231, 48 h) of the same compound?
The TGI was 16.2 µM.

What about the growth at 10 µM [1] of the same compound?
The growth at 10 µM was 67.9%.

And the “growth inhibition (GI)” value [19]?
The value was “Dose-dependent effect”.

And the TGI ([19]; NCI-H460, 48 h)?
Its TGI is 4.77 µM.

What about the GI50 [20] of the same compound?
The GI50 was 14 µM.

And the TGI [20]?
Its TGI is 28.8 µM.

What about the “growth inhibition (GI)” value [20] of the same compound?
The value was “Dose-dependent effect”.

And the CC50 ([20]; read-out: LC50 (the source's name))?
The CC50 was 59.4 µM.

What about the “growth inhibition (GI)” value [21] of the same compound?
The value was “Dose-dependent effect”.

And the TGI ([21]; NCI-H23, 48 h)?
The TGI was 25.7 µM.

And the “growth inhibition (GI)” value [22]?
The value was “Dose-dependent effect”.

What about the GI50 ([22]; BT-549, 48 h) of the same compound?
The GI50 was 12.5 µM.

And the LC50 (concentration killing 50% of cells) ([22]; BT-549, 48 h)?
Its LC50 (concentration killing 50% of cells) is 55.8 µM.

And the TGI ([22]; BT-549, 48 h)?
Its TGI is 26.4 µM.

What about the “growth inhibition (GI)” value [23] of the same compound?
The value was “Dose-dependent effect”.

What about the GI50 ([23]; SK-MEL-28, 48 h) of the same compound?
Its GI50 is 2.2 µM.

And the LC50 ([23]; SK-MEL-28, 48 h)?
The LC50 was 9.08 µM.

And the TGI ([23]; SK-MEL-28, 48 h)?
Its TGI is 4.47 µM.

And the “growth inhibition (GI)” value [24]?
The value was “Dose-dependent effect”.

And the GI50 ([24]; SK-OV-3, 48 h)?
The GI50 was 10.5 µM.

What about the LC50 (concentration killing 50% of cells present at time zero) ([24]; SK-OV-3, 48 h) of the same compound?
Its LC50 (concentration killing 50% of cells present at time zero) is 54 µM.

What about the TGI ([24]; SK-OV-3, 48 h) of the same compound?
The TGI was 23.8 µM.

What about the “growth inhibition (GI)” value [25] of the same compound?
Its value is “Dose-dependent effect”.

What about the GI50 ([25]; HL-60, 48 h) of the same compound?
Its GI50 is 1.13 µM.

What about the LC50 ([25]; HL-60, 48 h) of the same compound?
The LC50 was 57.6 µM.

What about the TGI ([25]; HL-60, 48 h) of the same compound?
The TGI was 11.9 µM.
